Entries after “also recorded” stand apart in the source; their conditions may differ. Where two headings read alike, the source gives them in different places.

The conditions of data set [1]: cited from earlier work.
The conditions of data set [2]: cited from earlier work. This is another data set of the same source.
Data set [3] concerns female Sprague Dawley rats. Description: Locomotor activity in OpenField arena after i.p. or inhaled THC. The conditions noted are these: for vertical plane entries (rearing), total: 45 minute session. It counts as in vivo, rat. A digest of the protocol: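 Separate cohort of adult female rats (n=15): habituation session, then five vehicle or THC days, each 3 days apart. Dosing was 2 mg/kg i.p., or 10 min vapour exposure (0.25 mL of 40 or 160 mg/mL; 0.19 or 0.76 mg/kg). Rats entered the arena immediately for 45 min, n=10–15 per group. Analysis: two-way RM ANOVA (time × treatment), Sidak or Tukey post hoc.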

Data set [4] in a line: Serum pharmacokinetics of THC and metabolites after inhaled or i.p. THC. It counts as in vivo, female Sprague Dawley rats.
The subject of another data set is rodents. The conditions noted are these: i.p. injected THC; cited from earlier work.
Setting [5] is: female, Sprague Dawley, rat, serum, inhaled or intranasal, 0.19 mg/kg.
[6] abbreviates: female, Sprague Dawley, rat, serum, inhaled or intranasal, 0.76 mg/kg.
The mark [7] stands for this setting: female, Sprague Dawley, rat, serum, ip, 2 mg/kg.
Setting [8] is: 0.19 mg/kg vaporized/inhaled THC (0.25 mL of 40 mg/mL, 10 min exposure), serum.
[9] abbreviates: 0.76 mg/kg vaporized/inhaled THC (0.25 mL of 160 mg/mL, 10 min exposure), serum.
[10] abbreviates: 2 mg/kg THC i.p., serum, female Sprague Dawley rats.

Take `CCCCCc1cc(O)c2c(c1)OC(C)(C)[C@@H]1CCC(C)=C[C@@H]21` [THC, delta-9-tetrahydrocannabinol]: the “time of peak THC brain levels” value in data set [1] (after THC inhalation in males, ref 35 (Hložek et al.)) is 15 min. Also, the “mean Cmax levels of THC” value in data set [1] (female Sprague Dawley rats, 5 minutes post-30 minute inhalation of 200 mg/mL THC) is reported as 303 ng/mL. Further, the “time of peak THC brain levels” value in data set [1] (ref 26 (Baglot et al.)) was 30 min. Besides, the “plasma concentration Cmax” value in data set [2] (human clinical study at a similar dose) was 73.81 ± 63.09 ng/mL. Moreover, in data set [2] (human, 6 subjects given the same dose of THC under the same regime), the “plasma Cmax values across individual subjects” value was 70 to 280 ng/mL. Moreover, the “mean Cmax of THC” value in data set [2] (human, acute THC inhalation, whole blood, lowest mean across studies) is on record as 4 ng/mL. In data set [2] (human, smoked or vaped cannabis at similar doses), the “mean Cmax ranges in clinical studies” value is 4 to 162 ng/mL. For the same compound, the “vertical plane entries (rearing), total” value in data set [3] (0.19 mg/kg INH THC vs vehicle) was “Significantly reduced; also recorded: significantly decreased; also recorded: reduced rearing activity”. In addition, the floor plane distance result in data set [3] (0.76 mg/kg inhaled THC vs vehicle, at 20 minutes) is listed as “significantly higher; also recorded: slightly heightened locomotion”. Besides, the “horizontal distance traveled or altered thigmotaxis” value in data set [3] (0.76 mg/kg inhaled THC, over a 45-minute period) is listed as “minimal effect”. For the same compound, the center distance travelled result in data set [3] (0.76 mg/kg vaporized THC vs vehicle, at 20 minutes) is listed as “significantly higher; also recorded: increased center distance travelled”. The “vertical plane entries (rearing), total” value in data set [3] (2 mg/kg i.p. THC vs vehicle) is listed as “Significantly reduced; also recorded: significant reduction; also recorded: reduced rearing activity”. The “margin distance, post-hoc comparisons” value in data set [3] (vaporized THC 0.19 or 0.76 mg/kg vs vehicle) is “no significant post-hoc comparisons”. Besides, the “Vss (volume of distribution at steady state)” value in data set [4] (0.19 mg/kg vaporized) is given as 8.6 L/kg. Moreover, the “Vss (volume of distribution at steady state)” value in data set [4] (0.76 mg/kg vaporized) amounted to 24.4 L/kg. For the same compound, in data set [4] (setting [5]), the area under the curve AUC(0-inf) was 87 ng·h/mL, the CL/F was 38.3 mL/min/kg, the Cmax was 43.3 ng/mL and the time of peak concentration (Tmax) is 10 min. Besides, in data set [4] (setting [5]), the Vd/F is 7.4 L/kg, the half-life is 132 min and the k el was 8.33e-05 s⁻¹. In data set [4] (setting [6]), the AUC(0-inf) is 94.4 ng·h/mL, the apparent clearance CL/F was 142 mL/min/kg, the peak concentration (Cmax) was determined as 71.6 ng/mL and the time of peak concentration (Tmax) was 5 min. In data set [4] (setting [6]), the Vd/F was found to be 33 L/kg, the half-life is 162 min and the k el is 8.33e-05 s⁻¹. In data set [4] (setting [7]), the AUC(0-inf) is 364 ng·h/mL, the CL/F is 91.7 mL/min/kg, the peak concentration (Cmax) came out at 108 ng/mL and the Tmax was 10 min. For the same compound, in data set [4] (setting [7]), the Vd/F amounted to 26.9 L/kg, the half-life was 204 min and the k el was 5.56e-05 s⁻¹. For the same compound, the “fold-change of Cmax values” in data set [4] (increasing inhaled THC dose from 0.19 mg/kg to 0.76 mg/kg) is 1.6 fold. In addition, the “dose at which horizontal locomotion is affected” value with rodents was at least 15 mg/kg.

Take “11-hydroxy-delta-9-tetrahydrocannabinol [11-OH-THC]”: the “metabolite level relative to THC” value in data set [2] (human, acute inhalation, % of THC) is reported as “up to 30%”. Besides, the time of peak concentration (Tmax) in data set [4] (0.19 mg/kg vaporized THC, time after conclusion of inhalation) stood at 5 min; in data set [4] (0.76 mg/kg vaporized THC, time after conclusion of inhalation), 5 min; in data set [4] (2 mg/kg THC i.p., time post-injection), 20 min. Moreover, the “Cmax (maximum serum concentration)” value in data set [4] (setting [8]) was 14.4 ± 1.4 ng/mL; in data set [4] (setting [9]), 35.6 ± 7.4 ng/mL; in data set [4] (setting [10]) it was 84.2 ± 19.3 ng/mL.

On to `CCCCCc1cc(O)c2c(c1)OC(C)(C)C1CCC(C(=O)O)=CC21` (stereo not shown) [THC-COOH, 11-nor-9-carboxy-delta-9-tetrahydrocannabinol], for which the “time detectable in the bloodstream after administration” value in data set [2] (humans) is given as at least 7 days. The “Cmax (maximum serum concentration)” value in data set [4] (setting [8]) came out at 20.9 ± 4.1 ng/mL; in data set [4] (setting [9]), 19.9 ± 2.2 ng/mL; in data set [4] (setting [10]), 87.0 ± 21.8 ng/mL.

As a reminder, the AUC(0-inf) is total exposure, with the tail of the curve extrapolated. The CL/F is clearance divided by bioavailability, as obtained after extravascular dosing. For orientation: Cmax means the highest concentration seen after dosing. For orientation: Tmax means the time at which the peak concentration occurs. What is called Vd/F is the volume of distribution divided by bioavailability. Usually half-life stands for how long it takes for the measured level to halve.

The record behind these values is PMC10979821 (Current pharmaceutical design, 2023).
